Screening results: PubChem, Broad Institute
The full list was thinned out, with hits kept by preference.
T cruzi intra = blocks T. cruzi growth inside host cells; intracellular Trypanosoma cruzi in host cells, plate reader; activity score (inhibition), % at 5.01 µM; 22,000 tested, 4.9% active; AID 651903; in the data active = activity score above about 55%;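 note: parasites and compound incubated about four days before reading; 0% = median of neutral control wells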
INS-1E rescue = INS-1E beta cell protection from cytokine death | INS-1E cytokine-induced death, ATP luminescence, 48 h; normalised: neutral wells 0, positive control 100 | protection from cytokine-induced ATP loss, % at 10 µM | 20,000 tested, 0.1% active | AID 488910;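 active = mean replicate protection from cytokine-induced ATP loss at least 50% and at least 75% of replicates each reaching 50%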
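Assay system: INS-1E rat insulinoma cells. Amount: 8000 cells per well. Medium: phenol-red-free RPMI with 5% fetal bovine serum. Reagent: IL-1β, TNF-α and IFN-γ cytokine mix. Doses: one compound concentration, pin transfer. Schedule: 48 h co-treatment, 10 min post-lysis read. Detection: CellTiter-Glo luminescence measuring cellular ATP.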
YB-1 expr inh = YB-1 expression inhibition; U2OS, qRT-PCR YB-1 vs CDIP delta delta Cp, 16 h; stronger effect = higher value; zero = DMSO, each unit about twofold; delta delta Cp (YB-1 minus CDIP) (no concentration beside the values); 30,000 tested, 0.37% active; AID 434959;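 active = delta delta Cp rounded down to an integer at or above 3, about 3 SD of DMSO wells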;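 note: higher means less YB-1 transcript or more CDIP transcript relative to DMSO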
Active calls of the source: *; . = no result given.

SMILES	T cruzi intra	INS-1E rescue	YB-1 expr inh
O=C(CCCCCCC(=O)N/N=C/c1ccc(O)c(O)c1)NO	-8.1	16.0	0.224
C[C@@H]1CCCCO[C@@H](CN(C)C(=O)C2CCCCC2)[C@@H](C)CN([C@H](C)CO)C(=O)c2cc(NC(=O)Nc3ccc(F)cc3)ccc2O1	2.1	-2.0	0.207
CC(C)CNC(=O)[C@@]1(C)c2ccccc2C(=O)N(Cc2cc(F)cc(C(F)(F)F)c2)[C@H]1c1ccc(CO)cc1	.	.	0.125
C[C@H](CO)N1C[C@H](C)[C@H](CN(C)Cc2ccc(Cl)c(Cl)c2)Oc2c(NC(=O)c3cnccn3)cccc2C1=O	43.3	-23.1	-0.251
C[C@@H]1CN([C@H](C)CO)C(=O)c2cccc(NC(=O)Nc3ccc(C(F)(F)F)cc3)c2O[C@@H]1CN(C)S(=O)(=O)c1ccc(Cl)cc1	63.3*	-107.5	-1.01
C[C@H](CO)N1C[C@H](C)[C@H](CN(C)Cc2ccc(C(=O)Nc3ccccc3N)cc2)Oc2ccc(NC(=O)Nc3ccc(C(F)(F)F)cc3)cc2C1=O	41.7	-6.3	-0.0299
C[C@@H]1CN([C@H](C)CO)C(=O)c2cccc(NC(=O)CCCCCC(=O)Nc3ccccc3N)c2O[C@@H]1CN(C)Cc1ccc(Cl)c(Cl)c1	60.8*	3.4	0.0666
C[C@H](CO)N1C[C@H](C)[C@@H](CN(C)Cc2ccc(C(=O)Nc3ccccc3N)cc2)Oc2c(NC(=O)c3cnccn3)cccc2C1=O	75.1*	-4.7	-0.19
C[C@@H]1CCCCO[C@@H](CN(C)C(=O)Nc2ccc(F)cc2)[C@@H](C)CN([C@H](C)CO)C(=O)c2cc(NC(=O)Nc3ccccc3)ccc2O1	5.7	0.8	-0.536
C[C@@H]1CN([C@H](C)CO)C(=O)c2cccc(NC(=O)CCCCCC(=O)Nc3ccccc3N)c2O[C@@H]1CN(C)C	-43.4	-9.1	-0.0876
COC(=O)C1=CO[C@@H](O[C@@H]2O[C@H](CO)[C@@H](O)[C@H](O)[C@H]2O)[C@H]([C@H](C)OC(C)=O)[C@@H]1CC(=O)O	.	.	0.171
C[C@@H]1CCCCO[C@@H](CN(C)C(=O)Nc2ccc(C(F)(F)F)cc2)[C@@H](C)CN([C@H](C)CO)C(=O)c2cc(NC(=O)Nc3ccc(C(F)(F)F)cc3)ccc2O1	68.8*	-3.4	-0.153
C[C@@H]1CN([C@H](C)CO)C(=O)c2cc(NS(=O)(=O)c3ccc(F)cc3)ccc2O[C@@H]1CN(C)Cc1ccc(C(F)(F)F)cc1	24.0	-6.4	0.213
C[C@@H]1CN([C@@H](C)CO)C(=O)c2cccc(NC(=O)Nc3ccc(C(F)(F)F)cc3)c2O[C@@H]1CN(C)S(=O)(=O)c1ccc(Cl)cc1	70.1*	-107.2	0.154
C[C@H]1CN([C@@H](C)CO)C(=O)c2cccc(NC(=O)Nc3ccccc3)c2O[C@H]1CN(C)S(=O)(=O)c1ccccc1	-13.0	-4.6	0.0562
C[n+]1cc(C(=O)NCCC[N+]2(C)CCCC2)ccc1/C=N/O	.	.	-0.163
Cn1c(=O)c2c(O)c(C=Nc3ccc(Cl)cc3)c(=O)n(C)c2n(C)c1=O	.	.	-0.143
C[C@@H]1CN([C@H](C)CO)C(=O)Cc2cc(NS(=O)(=O)c3ccccc3)ccc2O[C@@H]1CN(C)Cc1ccc(C(F)(F)F)cc1	59.0*	-28.2	-0.118
C[C@H]1CN([C@@H](C)CO)C(=O)c2cccc(NC(=O)C3CC3)c2O[C@H]1CN(C)C(=O)Nc1ccc2c(c1)OCO2	-6.1	7.1	1.14
C[C@H](CO)N1C[C@H](C)[C@@H](CN(C)Cc2ccc(Cl)c(Cl)c2)Oc2c(NC(=O)c3ccncc3)cccc2C1=O	78.2*	-14.2	0.12
CC(C)(C)C(=O)Nc1c(Cl)sc2nccc(=O)n12	.	.	-0.608
C[C@H](CO)N1C[C@H](C)[C@H](CN(C)Cc2ccc(C(F)(F)F)cc2)Oc2ccc(NC(=O)Nc3cccc4ccccc34)cc2CC1=O	79.3*	-38.5	-0.728
O=C(CCCCCC(=O)Nc1ccccc1O)N/N=C/c1ccc(Br)s1	20.1	-5.7	0.138
O=C(N/N=C/c1ccc(O)c(O)c1O)c1ccccn1	51.4	21.1	0.362
C[C@@H]1CCCCO[C@H](CN(C)Cc2ccc(Cl)c(Cl)c2)[C@@H](C)CN([C@H](C)CO)C(=O)c2cc(NC(=O)Nc3ccccc3)ccc2O1	76.4*	-9.0	0.234
SMILES	T cruzi intra	INS-1E rescue	YB-1 expr inh
C[C@@H]1CCCCO[C@@H](CN(C)C(=O)Nc2ccccc2)[C@@H](C)CN([C@H](C)CO)C(=O)c2cc(NS(=O)(=O)c3ccccc3)ccc2O1	2.8	8.2	-0.957
CC(Sc1ncnc2nc[nH]c12)c1ccccc1Cl (stereo not drawn)	.	.	0.0234
C[C@@H]1CCCCO[C@H](CN(C)C(=O)Nc2ccc(C(F)(F)F)cc2)[C@@H](C)CN([C@H](C)CO)C(=O)c2cc(NS(=O)(=O)c3ccc(Cl)cc3)ccc2O1	65.5*	-46.7	-0.0724
COc1ccc(O)c(/C=N/NC(=O)CCCCC(=O)NO)c1	-7.9	-0.2	-0.277
COC(=O)CCCCCCC(=O)N/N=C/c1ccc(-n2ccnc2)cc1	-13.1	3.1	0.304
C[C@H]1CN([C@@H](C)CO)C(=O)Cc2cc(NC(=O)CCC(F)(F)F)ccc2O[C@@H]1CN(C)Cc1ccc(C(=O)Nc2ccccc2N)cc1	44.7	-3.4	-0.0882
C[C@@H]1CCCCO[C@H](CN(C)C(=O)Nc2ccc(C(F)(F)F)cc2)[C@@H](C)CN([C@H](C)CO)C(=O)c2cc(NC(=O)Nc3cccc4ccccc34)ccc2O1	67.2*	-6.6	0.394
Cc1ccc(S(=O)(=O)N(C)C[C@H]2Oc3c(NC(=O)c4nc5ccccc5s4)cccc3C(=O)N([C@@H](C)CO)C[C@H]2C)cc1	15.6	-16.7	-0.65
NC(=O)COc1ccc(C=C2C(=O)c3ccccc3C2=O)cc1	.	.	0.00994
COc1ccc(S(=O)(=O)N[C@H]2CCN(Cc3cccc(OCCO)c3)C2)cc1	.	.	-0.136
C[C@H](CO)N1C[C@H](C)[C@H](CN(C)S(=O)(=O)c2ccccc2)Oc2ncc(-c3ccccc3)cc2C1=O	16.0	.	-0.338
C[C@H]1CN([C@@H](C)CO)C(=O)c2cccc(NC(=O)Nc3ccc(C(F)(F)F)cc3)c2O[C@H]1CN(C)C(=O)Nc1ccc(C(F)(F)F)cc1	48.4	-2.9	0.386
C[C@H]1CN([C@@H](C)CO)C(=O)c2cccc(NC(=O)c3ccncc3)c2O[C@H]1CN(C)CC1CCCCC1	57.4*	3.7	0.295
O=CNCCc1c[nH]c2ccccc12	.	.	-0.681
COc1cc2c(cc1O)C1(O)Cc3ccc4c(c3C1N(C)CC2)OCO4 (stereo not drawn)	.	.	1.06
C[C@H]1CN([C@@H](C)CO)C(=O)Cc2cc(NC(=O)Nc3ccc(C(F)(F)F)cc3)ccc2O[C@@H]1CN(C)CC1CC1	-29.5	4.3	-0.0147
COC(=O)c1ccccc1S(=O)(=O)/C(C#N)=C/Nc1nc(C)cc(C)n1	.	.	-0.796
